Measurements pooled from the literature.
Protocols differ between the studies behind these lines.
Target: Serine/threonine-protein kinase Chk1 (CHEK1, Homo sapiens, UniProt O14757)
Action: inhibitor
Sequence (O14757 1-476, as in one of the studies): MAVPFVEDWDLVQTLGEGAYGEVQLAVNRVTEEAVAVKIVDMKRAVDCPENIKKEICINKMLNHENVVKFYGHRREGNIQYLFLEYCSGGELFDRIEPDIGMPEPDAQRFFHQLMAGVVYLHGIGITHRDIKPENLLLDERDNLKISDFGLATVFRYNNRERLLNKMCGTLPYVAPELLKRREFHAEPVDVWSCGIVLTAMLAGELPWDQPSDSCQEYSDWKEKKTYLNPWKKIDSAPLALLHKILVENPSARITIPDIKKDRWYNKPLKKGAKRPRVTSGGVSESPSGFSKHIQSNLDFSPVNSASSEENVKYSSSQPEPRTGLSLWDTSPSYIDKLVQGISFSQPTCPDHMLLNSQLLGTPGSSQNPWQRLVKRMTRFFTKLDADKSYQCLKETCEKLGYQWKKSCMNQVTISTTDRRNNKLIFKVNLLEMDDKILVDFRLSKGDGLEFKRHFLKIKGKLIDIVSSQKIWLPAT

SMILES | observed | technique | cells | tested at | inhibition [%]
CNCc1ccc(-c2cc(-c3nc(-c4ccc(S(=O)(=O)C(C)C)cc4)cnc3N)on2)cc1 | enzyme activity |  |  | 2 µM | 52
Cc1ccc(Nc2nccc(N(C)c3ccc4c(C)n(C)nc4c3)n2)cc1S(N)(=O)=O | enzyme activity |  |  | 10 µM | -6
CNc1cccc2cc(C(=O)Nc3ccc(C(=O)O)cc3)c(=O)[nH]c12 | enzyme activity |  |  | 10 µM | -1.6
CCN1CCN(Cc2ccc(NC(=O)c3ccc(C)c(/C=C/c4cnc5[nH]ccc5c4OC)c3)cc2C(F)(F)F)CC1 | target engagement in cells | chemoproteomics | A-375 | 50 nM | -118
CNC(=O)c1cc(Oc2ccc(NC(=O)Nc3ccc(Cl)c(C(F)(F)F)c3)cc2)ccn1 | enzyme activity |  |  | 10 µM | -27
O=C(CSc1nc2nccnc2c(=O)n1CCc1ccccc1)Nc1nccs1 | enzyme activity |  |  | 10 µM | -11
CCN1CCN(Cc2ccc(NC(=O)c3ccc(C)c(Oc4ccnc5[nH]ccc45)c3)cc2C(F)(F)F)CC1 | target engagement in cells | chemoproteomics | A-375 | 50 nM | -156
CCCOc1ccc(/C=C2\SC(=O)NC2=O)cc1 | enzyme activity | mobility shift |  | 5 µM | -20
CN(C)C1CCN(CC#Cc2nn(C3CCCC3)c3nc(NCc4ccccc4)ncc23)C1 (stereo not shown) | enzyme activity | FRET |  | 10 µM | 15
COc1cc2ncnc(Nc3ccc(Oc4ccccc4)cc3C)c2cc1OC | enzyme activity |  |  | 1 µM | 6
CSc1nc(C)c(-c2ccnc(Nc3ccc(N4CCOCC4)cc3)c2)[nH]1 | enzyme activity |  |  | 10 µM | 12.4
CCCS(=O)(=O)Nc1ccc(F)c(C(=O)c2c[nH]c3ncc(-c4ccc(Cl)cc4)cc23)c1F | enzyme activity |  |  | 1 µM | < 10
COc1cccc2c(NCc3ccccc3)nc(-n3c(N)nc4ccccc43)nc12 | target engagement in cells | chemoproteomics |  | 20 mM | -4.2
